Results on 96 molecules are retold here after PubChem BioAssay AID1046 (PCMD, 2008).

The campaign covered roughly 220,000 compounds. About 560 (0.25%) were called active.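 How the source made its calls: active means inhibition at or above 40%; inactive means inhibition below 40%.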 The full list was thinned out, with actives kept by preference.

The assay deals with Prothrombin (Homo sapiens) (UniProt P00734). As to the kind of experiment: blockers of thrombin peptide substrate cleavage – biochemical, 1536-well, fluorogenic AMC substrate, counter-screen for coagulation protease inhibitor project, primary screen (AID 1046).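 Further: 0% = enzyme with no compound and 100% = wells without enzyme.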 The conditions noted are these: alpha-thrombin, Boc-VPR-AMC fluorogenic substrate cleavage; at 5 µM; stronger effect = higher value. Put shortly:
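signal = AMC fluorescence, 355/460 nm | material = human alpha-thrombin enzyme | control set = enzyme without compound as high, wells lacking enzyme as low | times = reaction at room temperature | read-out basis = percent inhibition scaled between no-compound controls and no-enzyme blanks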
(In general: A counterscreen serves to expose hits that act by an unwanted route or on another target.)
What is called inhibition is the relative decrease from the control value, in per cent. For the molecule `Cc1ccc(S(=O)(=O)CC(=O)Nc2c(C)n(C)n(-c3ccccc3)c2=O)cc1`, the inhibition is 46.1% (active).

As to `COC(=O)c1ccc(-c2noc(CN(Cc3ccccn3)CC3CCCO3)n2)cc1` (stereo unspecified), the inhibition was 21.1% (inactive). For `Cc1ccc(NC(=S)NCCN2CCOCC2)cc1`, the inhibition was -1.01% (inactive).

As to `O=S(=O)(c1cccc(C(F)(F)F)c1)N1CCN(c2cnccn2)CC1`, the inhibition is 2.6% (inactive). In the case of `COc1ccc(NC(=O)C2=C(C)NC(=O)NC2c2ccccc2[N+](=O)[O-])cc1` (stereo unspecified) it was -0.08% (inactive); in that of `Cc1ccc(S(=O)(=O)N(C)C)cc1NC(=O)/C=C/c1cccs1`, -6.43% (inactive); in that of `COc1ccccc1N1CCN(c2ccc([N+](=O)[O-])nc2)CC1`, 1.48% (inactive).

Take `COC(=O)c1cccc(NC(=O)CN2CCC(NC(=O)c3cc(OC)c(OC)c(OC)c3)CC2)c1`: the inhibition was -1.04% (inactive).

As for `COc1ccc(-c2nn(C)c(=O)c3ccccc23)cc1NC(=O)COc1ccccc1`, the inhibition was 3.07% (inactive). In the case of `C=CCN(C(=O)Nc1ccc2c(c1)nc(C)n2C)c1ccccc1`, the inhibition is 43.6% (active). `O=C(c1ccccc1Cl)N(Cc1ccccc1F)N1C(=O)CCCC1=O`: the inhibition is -0.77% (inactive). The figure for `O=C(Nn1cnnc1)c1ccc([N+](=O)[O-])cc1` is -7.16% (inactive). In the case of `O=C(Cn1cc(C(=O)c2cccs2)c2ccccc21)NCc1cccs1` it was -2.66% (inactive); in that of `CCOC(=O)CSc1ccccn1`, -0.12% (inactive); in that of `Cc1nnc(SCC(=O)N2CCOCC2)[nH]c1=O`, -2.64% (inactive).

Consider `CCn1c(=O)c2cc(C(=O)Nc3cccc(C(C)=O)c3)sc2c2ccccc21`, for which the inhibition was -4.44% (inactive).

Regarding `CCc1ccccc1NC(=O)CN(C)S(=O)(=O)c1ccc2c(c1)c(=O)n(C)c(=O)n2C`, the inhibition was -7.84% (inactive).

As for `O=C(CCCOc1ccc(Cl)cc1Cl)NNC(=O)C1CCC1`, the inhibition is -6.08% (inactive). In the case of `Cc1cc(C)cc(N(CC(=O)Nc2c(C)n(C)n(-c3ccccc3)c2=O)S(C)(=O)=O)c1` it was 4.95% (inactive). As to `O=C(CSc1nnnn1-c1ccc(O)cc1)c1ccc(F)cc1`, the inhibition was -1.4% (inactive). In the case of `CC1(C)CC(=O)c2cnc3nc4ccccc4n3c2C1` it was -14.5% (inactive). Turning to `CC(=O)OCCOCn1cnn2c(=O)c(Br)c(C)nc12`, the inhibition is 0.26% (inactive). The figure for `O=C(CC1C(=O)NCCN1Cc1ccc(-c2ccccc2)cc1)NCC1CCOCC1` (stereo unspecified) is -6.7% (inactive); for `COc1ccc(N2CCN(C(=O)CNC(=O)c3ccc(C(C)(C)C)cc3)CC2)cc1` it is 12.8% (inactive); for `CSc1nc(-c2ccco2)nn1C(=O)CCc1ccccc1` it is 99.4% (active). In the case of `S=c1[nH]nc(-c2ccncc2)n1/N=C/c1ccccc1Cl`, the inhibition was -3.11% (inactive).

In the case of `CCCN1C(=O)C(Cc2nc3ccccc3c(=O)n2-c2ccccc2)c2cc(C)ccc21` (stereo unspecified), the inhibition was -0.44% (inactive). In the case of `COc1ccc(C(=O)Nc2ccc(F)cc2F)cc1`, the inhibition was -13.8% (inactive). The figure for `CC(C)(C)C1CCC(OC(=O)CCC(=O)Nc2ccccc2)CC1` (stereo unspecified) is -0.51% (inactive); for `Cc1ccc(C)c2[nH]c(=O)c(CN(Cc3cccnc3)C(=S)NCc3ccco3)cc12` it is -27% (inactive). As for `CC(=O)N/C(=C\c1ccc(F)cc1)C(=O)NC(Cc1ccccc1)C(=O)O` (stereo unspecified), the inhibition is -5.05% (inactive). In the case of `O=C(c1[nH]ncc1-c1ccc(Cl)cc1)C1CO1` (stereo unspecified) it was -4.22% (inactive). The figure for `Cc1ccc(N(C(=O)Cc2cccs2)C(C(=O)NCC2CCCO2)c2ccncc2)cc1` (stereo unspecified) is 0.6% (inactive); for `CN1CCN(CCC(=O)N/N=C/C=C2\N(C)c3ccccc3C2(C)C)CC1` it is -4.81% (inactive). In the case of `c1ccc(CN=C2Nc3ccccc3CS2)nc1`, the inhibition is -2.61% (inactive).

In the case of `O=C(Nn1cnc2ccccc2c1=O)c1ccc([N+](=O)[O-])cc1Cl`, the inhibition is 6.94% (inactive). In the case of `Cc1ccc(CN2CCN(Cc3cn(C)nc3-c3ccccc3)CC2CCO)o1` (stereo unspecified) it was 0.78% (inactive); in that of `Cc1ccc(OCCOCCOc2ccc(Br)cc2/C=N\NC(=O)c2ccncc2)cc1`, -13.6% (inactive). For the molecule `CN(C)C(CNC(=O)c1cccc(C#N)c1)c1ccco1` (stereo unspecified), the inhibition was -12.4% (inactive). Take `CN(c1ccc(OCC(=O)NC2=NCCS2)cc1)S(=O)(=O)c1ccc(F)cc1`: the inhibition was -4.51% (inactive). On to `CCOc1cc(NC(=S)NCCCN(C)C)c(OCC)cc1NC(=O)C1CC1`, for which the inhibition is -9.76% (inactive). `CCCCNC(=O)CSc1nc2ccc(NC(=O)CSc3nnc(N)s3)cc2s1`: the inhibition was -6.44% (inactive). The figure for `Cc1nc(N2CCCC2C(=O)O)c2oc3ccccc3c2n1` (stereo unspecified) is 2.84% (inactive). Regarding `CCN(CC)C(=O)N(CC)Cc1ccccc1`, the inhibition was -4.01% (inactive). In the case of `CCc1ccc(CNC(=O)CCc2nc(-c3cccs3)no2)cc1` it was 6.55% (inactive). The figure for `Cc1cc(C)cc(C(=O)NC2C(=O)N3C(C(=O)O)=C(CSc4nnc(C)s4)CSC23)c1` (stereo unspecified) is -12% (inactive); for `CC(=O)c1sc2nc(SCC(=O)N3CCCCC3)[nH]c(=O)c2c1C` it is -2.78% (inactive); for `Cc1ccc(C)c(NC(=S)NCC(c2cccnc2)N2CCOCC2)c1` (stereo unspecified) it is -3.59% (inactive). On to `Cc1cc(C)n2nc(C(=O)N3CCN(Cc4ccc5c(c4)OCO5)CC3)nc2n1`, for which the inhibition was -9.34% (inactive).

For `Cc1ccc2cc(C)c(N3CCC(C)CC3)nc2c1`, the inhibition was -2.54% (inactive). Turning to `COc1ccc(CC(=O)n2nc(-c3cccnc3)nc2N)cc1`, the inhibition is 89.7% (active).

`Cc1ccc(NC(=O)C2CCCN(S(=O)(=O)c3c(C)noc3C)C2)c(C)c1` (stereo unspecified): the inhibition was -4.66% (inactive). Regarding `Cc1nnc(SCC(=O)N2CCc3ccccc3C2)s1`, the inhibition was 7.65% (inactive). `Cc1cccc(NC(=S)Nc2ccc(Cl)c(Cl)c2)c1`: the inhibition was 0.05% (inactive). Regarding `COc1ccccc1-c1noc(CSc2nc(C)cc(=O)[nH]2)n1`, the inhibition is -11.8% (inactive).

Regarding `CC(C)S(=O)(=O)c1csc(NC(=O)Nc2ccc(Cl)cc2)c1Cl`, the inhibition is 3.02% (inactive).

Turning to `CN(C(=O)CSc1nnc(Nc2ccccc2)s1)C1CCS(=O)(=O)C1` (stereo unspecified), the inhibition is -0.79% (inactive). As to `COC(=O)c1onc(-c2c(OC)cc(OC)cc2OC)c1C(=O)OC`, the inhibition is 1.99% (inactive). The figure for `CCN1CCN(c2nc(Nc3cc(OC)ccc3OC)nc(Nc3cc(OC)ccc3OC)n2)CC1` is -2.15% (inactive). In the case of `COc1c(C)cc(C(=O)C2CCCN(S(=O)(=O)c3c(C)noc3C)C2)cc1C` (stereo unspecified) it was 41.9% (active); in that of `Cc1ccc(S(=O)(=O)/N=C(\CN2CCOCC2)N2CCOCC2)cc1`, -16.3% (inactive). On to `C/C(=N\NC(=O)CSc1nc2ccccc2c(=O)n1-c1ccccc1C)c1cccs1`, for which the inhibition was 0.36% (inactive). Take `O=C(CSc1ccc([N+](=O)[O-])cn1)Nc1ccc(N2CCOCC2)c(Cl)c1`: the inhibition is -6.75% (inactive).

For `Cc1cc(=O)[nH]c(S)c1C#N`, the inhibition was -5% (inactive). In the case of `Cn1nnc(NC(=O)CSc2ncn[nH]2)n1` it was -4.19% (inactive); in that of `CN(C(=O)c1c(Cl)cnn1C)C12CC3CC(CC(C3)C1)C2`, -15.4% (inactive). The figure for `Cc1nc2cc(NC(=O)Nc3cccc(F)c3)ccc2n1C` is 13.7% (inactive). `Cc1ccc(NC(=O)c2ccn(C(=O)Nc3ccccc3)n2)c(C)c1`: the inhibition is 1.51% (inactive). Turning to `CCc1nnc(NC(=O)CCC(=O)NCc2ccccc2OC)s1`, the inhibition is 2.56% (inactive). In the case of `COC(=O)c1nc(NC(=O)c2ccc(F)cc2)n[nH]1`, the inhibition is 94.8% (active). In the case of `O=C(Cc1ccccc1)N1N=C(c2ccncc2)CC1(O)C(F)(F)F` (stereo unspecified) it was 2.25% (inactive); in that of `CCOC(=O)C1(CCOC)CCN(Cc2ccc(C(=O)OC)cc2)CC1`, -3.33% (inactive).

As for `N/C(=N\OS(=O)(=O)c1cccc([N+](=O)[O-])c1)c1ccncc1`, the inhibition was -6.25% (inactive). On to `COc1ccc(OC)c(-n2c(-c3ccn[nH]3)n[nH]c2=S)c1`, for which the inhibition is -4.83% (inactive). In the case of `COc1ccc(CNC(=O)CN(Cc2ccc(Cl)cc2)S(C)(=O)=O)cc1` it was -2.34% (inactive); in that of `CC(=O)NC(NC(=S)Nc1c(C)n(C)n(-c2ccccc2)c1=O)C(Cl)(Cl)Cl` (stereo unspecified), -5.85% (inactive); in that of `O=C1N(c2ccccc2)C(=Nc2ccccc2)SC12CC2`, -5.96% (inactive). As to `CCOC(=O)c1c(NC(=O)C(C)Sc2c[nH]c3ccccc23)sc2c1CCC2` (stereo unspecified), the inhibition was 1.33% (inactive). The figure for `CC1CN(CCOc2ccccc2[N+](=O)[O-])CC(C)O1` (stereo unspecified) is 1.06% (inactive). Turning to `CN1CCN(c2ncc3c(n2)CC(c2ccccc2F)CC3=O)CC1` (stereo unspecified), the inhibition is -5.02% (inactive). For `COCCNC(=O)Cn1cc(C(=O)c2cccs2)c2ccccc21`, the inhibition is 0.65% (inactive).

Regarding `COc1ccccc1NC(=O)c1cc(Cl)nnc1Cl`, the inhibition was -8.6% (inactive).

As to `CCNC(=S)NNC(=O)C1CCN(Cc2ccccc2)CC1`, the inhibition is -3.23% (inactive). In the case of `Cc1cc(C)n2nc(C(=O)N(C)C(c3ccccc3)c3ccccc3)nc2n1` it was -10.8% (inactive). The figure for `CCCCNS(=O)(=O)c1ccc2nc(SCC(=O)Nc3cc(C)cc(C)c3)[nH]c2c1` is -6.37% (inactive). In the case of `COCCOC(=O)c1c(C)oc2cc(Br)c(OCC(N)=O)cc12` it was -6.6% (inactive); in that of `O=C(c1cccc(S(=O)(=O)N2CCCC2)c1)N(Cc1ccco1)C1CCS(=O)(=O)C1` (stereo unspecified), -1.64% (inactive); in that of `COC(=O)C(NS(=O)(=O)c1ccc(F)cc1)c1ccccc1` (stereo unspecified), 5.5% (inactive). In the case of `Clc1ccc(CSc2nnc3c(n2)[nH]c2ccccc23)cc1`, the inhibition was -0.71% (inactive).

As for `C=CCN(C(=O)Nc1ccc2oc(C)nc2c1)c1ccccc1`, the inhibition is -2.2% (inactive).

As to `O=C(Nc1ccc(F)cc1)c1cc2c(s1)CCCC2`, the inhibition is -1.36% (inactive).

`CC1(OC(=O)CCc2ccccc2)C(=O)C=C2C=C(c3ccc(C#N)cc3)N(CCc3ccccn3)C=C2C1=O` (stereo unspecified): the inhibition was -12.4% (inactive). In the case of `OCCC#Cc1ccc(CN2CCN(Cc3ccsc3)C(CCO)C2)cc1` (stereo unspecified) it was -1.75% (inactive); in that of `COC(=O)Cn1cc(C(=O)c2cccs2)c2ccccc21`, 47% (active). Regarding `c1ccc(-c2nc(NCc3ccco3)c3ccccc3n2)cc1`, the inhibition was 3.14% (inactive).

On to `C=C(C)COc1ccc(-c2nc(N)ncc2-c2ccccc2OC)c(O)c1`, for which the inhibition was -2.7% (inactive).
